# Compound activity as filed in PubChem.
# A selection: hits, their analogues and other compounds. The true share with any hit is near 2.6%.
# ABHD5 PLIN5 PPI = ABHD5-PLIN5 interaction inhibitors, primary screen, cell lysate, split luciferase complementation, luminescence; Perilipin-5 (Homo sapiens) + 1-acylglycerol-3-phosphate O-acyltransferase ABHD5 (Homo …; Split G. princeps luciferase complementation, 4 h; inhibition, % at 4 µM; 0.78% of 360,000 active; AID 602281, 2012;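 active means inhibition above the mean inhibition across every tested compound plus 3 SD, cut at about 22% in these data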;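 further: 0% = DMSO only wells and the 100% control is not disclosed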
# Target sequence (Q00G26 whole entry, looked up): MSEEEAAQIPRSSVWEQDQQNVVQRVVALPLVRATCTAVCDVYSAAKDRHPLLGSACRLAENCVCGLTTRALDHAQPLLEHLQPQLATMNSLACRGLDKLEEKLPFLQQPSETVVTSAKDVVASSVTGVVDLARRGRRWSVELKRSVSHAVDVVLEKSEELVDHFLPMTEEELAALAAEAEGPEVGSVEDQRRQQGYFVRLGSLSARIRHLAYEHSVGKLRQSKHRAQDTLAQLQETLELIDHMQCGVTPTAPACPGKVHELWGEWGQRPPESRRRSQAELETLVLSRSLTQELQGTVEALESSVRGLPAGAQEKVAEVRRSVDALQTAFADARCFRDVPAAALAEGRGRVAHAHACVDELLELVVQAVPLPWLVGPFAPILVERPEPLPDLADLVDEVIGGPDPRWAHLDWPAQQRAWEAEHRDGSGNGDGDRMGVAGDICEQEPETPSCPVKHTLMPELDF
# Target sequence (Q8WTS1 whole entry, looked up): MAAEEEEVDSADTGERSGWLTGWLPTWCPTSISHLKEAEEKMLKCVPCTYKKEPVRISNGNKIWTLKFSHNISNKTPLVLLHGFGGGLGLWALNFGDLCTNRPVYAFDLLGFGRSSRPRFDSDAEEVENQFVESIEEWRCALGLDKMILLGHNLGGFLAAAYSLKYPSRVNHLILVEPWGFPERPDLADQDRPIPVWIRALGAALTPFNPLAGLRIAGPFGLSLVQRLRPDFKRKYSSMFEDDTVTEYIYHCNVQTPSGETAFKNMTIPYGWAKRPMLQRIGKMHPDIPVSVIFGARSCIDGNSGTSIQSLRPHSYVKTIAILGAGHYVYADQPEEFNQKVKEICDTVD
# rCAG binder = binders of r(CAG) RNA repeats, primary screen, biochemical, fluorescence; r(CAG) RNA repeat, TO-PRO-1 dye displacement fluorescence; inhibition, % at 3 µM; 1.3% of 370,000 active; AID 651821, 2012;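 active means inhibition above the plate cutoff, the mean of all test compounds on that plate plus 3 SD, cut at about 35% in these data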;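 further: 0% = DMSO alone and 100% = 100 µM mitoxantrone as full dye displacement; higher means more dye released from RNA so lower well fluorescence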
# HCV core dimer = inhibitors of HCV core protein dimerization, primary screen, biochemical, TR-FRET, high-throughput | inhibition, % at 5 µM | TR-FRET GST/Flag-core106 dimerization, 1536-well | AID 1899, 2009 | 0.33% of 300,000 active;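 active means inhibition above the mean of all tested compounds plus 3 SD, set per screening campaign, cut at about 45% in these data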
#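 Assay system: GST-tagged and Flag-tagged HCV core protein residues 1-106 / Times: compound-protein-antibody incubation 4 h at 22.5 °C / Signal: time-resolved FRET, ex 340 nm, em 617 and 671 nm / Evaluation: % inhibition based on acceptor/donor emission ratio / Benchmarks: wells lacking GST-core106 and wells with excess unlabelled core106 / Repeats: singlicate, one well per compound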
# NadD block = inhibitors of S. aureus NadD, primary screen, biochemical, colorimetric, uHTS | Nicotinate-nucleotide adenylyltransferase NadD (Staphylococcus aureus N315) | purified NadD enzyme, colorimetric absorbance read-out | inhibition, % at 20 µM | 0.78% of 360,000 active; in the data active means inhibition above about 26%
# NadD conf = inhibitors of S. aureus NadD, confirmation, biochemical, colorimetric, single concentration. inhibition, % at 20 µM. 13% of 2,000 active. AID 624309, 2012. shares compounds with NadD block. purified S. aureus NadD, colorimetric enzyme assay; in the data active means inhibition mostly above about 42%, no sharp cut-off; inactive means mostly below about 42%
# Starred values were filed as active, the others as inactive; . = no result shown.
SMILES,ABHD5 PLIN5 PPI,rCAG binder,HCV core dimer,NadD block,NadD conf
CCCCNC(=O)C[C@H]1C[C@@]2(C(=O)OC)C(=C[C@H](C(C)C)O[C@@H]2C2CC2)N(Cc2ccc3c(c2)OCO3)C1=O,.,3.1,.,.,.
O=C(Nc1ccc(N2CCCC2)cc1)c1ccc([N+](=O)[O-])cc1Cl,0.1,-2.2,14.9,35.9*,-1.7
Cc1cccn2c(=O)c3cc(C(N)=S)c(=N)n(CCCN4CCOCC4)c3nc12,-4.2,3.2,1.8,36.0*,-8.2
Cn1cccc1C=NNC(=O)c1cc(-c2ccc(Cl)cc2)n[nH]1,.,10.1,.,.,.
Cn1c(=O)c(C(=O)CN2CCc3ccccc32)c(N)n(Cc2ccccc2)c1=O,-1.4,8.4,42.5,62.5*,15.4
O=C(CCc1nc(-c2ccccc2F)no1)Nc1cccnc1,-4.7,-3.4,-1.9,66.3*,-3.7
CCCc1cc2c(=O)c(-c3nc4ccccc4s3)c(COCC(=O)O)oc2cc1O,2.6,55.0*,.,29.8*,30.3
FC(F)(F)c1nnc(-c2ccccc2)nc1Sc1ccccc1,10.7,0.5,9.1,17.3,.
Cc1ccc(-c2csc(C3=C(O)CN(NC(=O)c4ccc([N+](=O)[O-])cc4)C3=N)n2)cc1,-3.2,5.4,48.1*,30.0*,7.0
CC1(c2nnnn2Cc2ccccc2)CCC(=O)N1C1CC1 (centres undefined),1.9,-0.6,.,-7.2,.
COc1ccc(-c2nc(NC(=O)C3=NN(c4cccc(C)c4)C(=O)CC3)sc2C)cc1,-6.3,6.5,17.1,31.1*,1.8
CCCC(=O)Nc1ccc(C(=O)/C=C/c2ccc(SC)cc2)cc1,19.8,6.0,8.5,21.3,.
Cc1ccccc1C1C2=C(Nc3[nH]n(-c4ccccc4)c(=O)c31)c1ccccc1C2=O (centres undefined),.,.,-6.0,.,.
